Data taken from article PMC6014630 (Tuberculosis (Edinburgh, Scotland), 2018).

How the values were obtained:
[1] = test system: human neutrophils, monocytes and lymphocytes; type: cell-based
[2] = test system: lung cell populations of TDM-challenged C57BL/6 mice; assay: In vivo cellular specificity of cFLFLFK-PEG12-Cy3 in TDM-challenged mouse lung; details: 50 µg i.v., 4 h circulation, 5 days after TDM; flow cytometry, n=3
Procedure, shortened: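 Female C57BL/6 mice (8 weeks, 18–20 g) received 100 µg TDM i.v. Five days later they got 50 µg Cy3-labelled test compound i.v. (n=3) or PBS (n=2). Lungs were digested 4 h later, and cells (2×10^6/mL in HBSS+) were live/dead stained 30 min on ice. They were blocked 30 min (40% mouse serum), plated at 1×10^6/well and mAb-stained. Flow cytometry acquired 100,000 live events. Gated populations were CD11b+Ly6G+, CD3+, CD11c+CD11b-, CD11b+CD11c+, CD11b+CD11c- and marker-negative. Each population's share of total Cy3 signal was pooled across mice.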

C57BL/6 mouse lung = assay: TDM-induced lung granulomatous inflammation in mice; type: in vivo
Procedure, shortened: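 TDM was given via tail vein as an oil-in-water emulsion (100 µL, 100 µg), or vehicle alone. Day-5 lungs were H&E-stained for light microscopy (histology mice 6 weeks old). Flow cytometry used five TDM-treated mice (female, 8 weeks) with live/dead staining and mAb gating: CD11b+Ly6G+ neutrophils, CD3+ lymphocytes, CD11c+CD11b- alveolar macrophages, CD11b+CD11c+ macrophages/dendritic cells, CD11b+CD11c- monocytes/immature macrophages. Values are percentages of all living cells.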

[3] = five TDM-administered mice, day 5

Substance	Cy3 MFI on neutrophils compared with monocytes and lymphocytes [1]	Dose dependence of binding to neutrophils, monocytes and lymphocytes [1]	Targeting of lymphocytes and other (antibody-negative) cells in the lung [2]	Lung histology (H&E) (C57BL/6 mouse lung; 100 µg TDM i.v., day 5, versus vehicle emulsion)	Change in lung frequency of CD3+ lymphocytes (C57BL/6 mouse lung; 100 µg TDM i.v., day 5, flow cytometry)	Frequency increase of lung neutrophils compared to vehicle-injected mice (C57BL/6 mouse lung; 100 µg TDM i.v., day 5, flow cytometry, data not shown)	Percentage of alveolar macrophages relative to all living lung cells (C57BL/6 mouse lung; [3])	Percentage of immature macrophages/monocytes relative to all living lung cells (C57BL/6 mouse lung; [3])	Percentage of lymphocytes relative to all living lung cells (C57BL/6 mouse lung; [3])	Percentage of macrophages/dendritic cells relative to all living lung cells (C57BL/6 mouse lung; [3])	Percentage of neutrophils relative to all living lung cells (C57BL/6 mouse lung; [3])
cFLFLFK-PEG12-Cy3	significantly higher	Dose-dependent binding was observed on all cell types	not targeted								
trehalose dimycolate [TDM]				patchy regions of granulomatous inflammation were observed	unchanged	9.1% ± 6.4%	6.3% ± 1.7%	20.1% ± 3.1%	10.7% ± 2.5%	17.7% ± 7.7%	9.2% ± 3.7%
